Reference: ChEMBL document CHEMBL1150563, “Six new diarylheptanoids from the seeds of Alpinia blepharocalyx” (2001)
pEC50: −log10 of the molar value.

Assays:
HT-1080 = assay: Antiproliferative activity against human HT1080 cells by MTT assay; format: functional; details: read-out: ED50 (the source's name)
Method in brief: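 Human HT-1080 fibrosarcoma cells grown in Eagle's MEM with 10% fetal calf serum, 0.1% NaHCO3 and 2 mM glutamine. Viability with and without test agent read by MTT assay; 5-fluorouracil as positive control. ED50 calculated from the mean of six determinations.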

[1] = Antiproliferative activity against mouse Colon 26-L5 cells by MTT assay; format: functional; details: read-out: ED50 (the source's name)
Method in brief: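 Murine colon 26-L5 carcinoma cells grown in RPMI-1640 with 10% fetal calf serum, 0.1% NaHCO3 and 2 mM glutamine. Cell viability in presence and absence of agent measured by MTT; 5-fluorouracil served as positive control. ED50 derived from the mean of six determinations.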

In the case of `COc1cc(O)cc2c1C(=O)C[C@@H](c1ccc(O)cc1)O2`, the pEC50 (HT-1080) was < 4.00 and the pEC50 [1] was < 4.00.

In the case of `O=C(/C=C(O)/C=C/c1ccc(O)cc1)CCc1ccc(O)cc1`, the pEC50 (HT-1080) was < 4.00 and the pEC50 [1] was 4.20.

Work on `COc1cc(O)cc(OC)c1C(=O)/C=C/c1ccc(O)cc1` yielded a pEC50 (HT-1080) of 4.30 and a pEC50 [1] of 4.54.

With `CCO[C@H](/C=C/c1ccccc1)C[C@@H](O)CCc1ccc(O)cc1` the pEC50 (HT-1080) was < 4.00 and the pEC50 [1] was 4.02.

`COc1cc(/C=C/c2ccc(O)cc2)oc(=O)c1` showed a pEC50 (HT-1080) of 4.70 and a pEC50 [1] of 4.68.

Work on `O=C(/C=C/C=C/c1ccc(O)cc1)CCc1ccc(O)cc1` yielded a pEC50 (HT-1080) of 4.10 and a pEC50 [1] of 4.24.

With `Oc1ccc(CC[C@H](O)C[C@@H](O)CCc2ccc(O)cc2)cc1` the pEC50 (HT-1080) was 4.03 and the pEC50 [1] was 4.89.

In the case of `CO[C@H](/C=C/c1ccccc1)C[C@@H](O)CCc1ccc(O)cc1`, the pEC50 (HT-1080) was < 4.00 and the pEC50 [1] was 4.06.

With `CO[C@@H](/C=C/c1ccccc1)C[C@@H](O)CCc1ccc(O)cc1` the pEC50 (HT-1080) was < 4.00 and the pEC50 [1] was < 4.00.

For `CCO[C@@H](/C=C/c1ccccc1)C[C@@H](O)CCc1ccc(O)cc1`, the pEC50 (HT-1080) was < 4.00 and the pEC50 [1] was < 4.00.

Work on `CO[C@@H](CCc1ccc(O)cc1)CC(=O)/C=C/c1ccc(O)cc1` yielded a pEC50 (HT-1080) of 5.00 and a pEC50 [1] of 5.28.

In the case of `CC(=O)/C=C/c1ccc(O)cc1`, the pEC50 (HT-1080) was < 4.00 and the pEC50 [1] was < 4.00.

For `O=C(/C=C/c1ccc(O)cc1)c1ccc(O)cc1` [4,4'-DIHYDROXYCHALCONE], the pEC50 (HT-1080) was < 4.00 and the pEC50 [1] was < 4.00.

With `O=Cc1ccc(O)cc1` [4-HYDROXYBENZALDEHYDE] the pEC50 (HT-1080) was < 4.00 and the pEC50 [1] was < 4.00.

With `O=C(O)/C=C/c1ccc(O)cc1` [COUMARIC ACID] the pEC50 (HT-1080) was < 4.00 and the pEC50 [1] was < 4.00.

For `COc1cc(/C=C/c2ccccc2)oc(=O)c1` [DESMETHOXYYANGONIN], the pEC50 (HT-1080) was < 4.00 and the pEC50 [1] was < 4.00.

For `O=c1[nH]cc(F)c(=O)[nH]1` [FLUOROURACIL], the pEC50 (HT-1080) was 5.10 and the pEC50 [1] was 6.30.

`COc1cc(O)cc(O)c1C(=O)/C=C/c1ccc(O)cc1` [HELICHRYSETIN] gave a pEC50 (HT-1080) of 4.40 and a pEC50 [1] of 4.19.

In the case of `COC(=O)/C=C/c1ccc(O)cc1` [METHYL P-HYDROXYCINNAMATE], the pEC50 (HT-1080) was < 4.00 and the pEC50 [1] was 4.07.

`Oc1cc(O)cc(O)c1` [PHLOROGLUCINOL] gave a pEC50 (HT-1080) of 4.68 and a pEC50 [1] of 4.58.

In the case of `CC[C@H](CC[C@@H](C)[C@H]1CC[C@H]2[C@@H]3CC=C4C[C@@H](O[C@@H]5O[C@H](CO)[C@@H](O)[C@H](O)[C@H]5O)CC[C@]4(C)[C@H]3CC[C@]12C)C(C)C` [SITOGLUSIDE], the pEC50 (HT-1080) was < 4.00 and the pEC50 [1] was < 4.00.
